Screening results as filed in PubChem BioAssay.
Pemphigus Ab inh – inhibitors of pemphigus antibody binding to human desmoglein-3; P32926; DSG3-coupled beads, scFv-anti-DSG3-GFP binding, flow cytometry; hits give low values; binding (percent of control), % at 10 µM; AID 588358; 310,000 compounds, 0.48% hits;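 active = binding more than 3 SD below its plate's average and above zero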;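 also: hits lower antibody fragment binding to DSG3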
UHRF1 MBD2 ctr – human UHRF1 methylated DNA binding inhibitors; UHRF1 binding to methylated oligo, TR-FRET; inhibition, % at 4.4 µM; 370,000 compounds, 0.75% hits; in the data active = inhibition above about 21%;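 also: UHRF1 SRA domain binding a hemimethylated CpG hairpin DNA probe; 0% = median of test compound wells and 100% = reference inhibitor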
MBD2 inh – MBD2-methylated oligo binding inhibition; TR-FRET, MBD2 binding to methylated oligonucleotide; inhibition, % at 4.4 µM; 370,000 compounds, 0.31% hits; AID 686964; Q9UBB5; in the data active = inhibition above about 13%
Target sequence (Q9UBB5 whole entry, looked up): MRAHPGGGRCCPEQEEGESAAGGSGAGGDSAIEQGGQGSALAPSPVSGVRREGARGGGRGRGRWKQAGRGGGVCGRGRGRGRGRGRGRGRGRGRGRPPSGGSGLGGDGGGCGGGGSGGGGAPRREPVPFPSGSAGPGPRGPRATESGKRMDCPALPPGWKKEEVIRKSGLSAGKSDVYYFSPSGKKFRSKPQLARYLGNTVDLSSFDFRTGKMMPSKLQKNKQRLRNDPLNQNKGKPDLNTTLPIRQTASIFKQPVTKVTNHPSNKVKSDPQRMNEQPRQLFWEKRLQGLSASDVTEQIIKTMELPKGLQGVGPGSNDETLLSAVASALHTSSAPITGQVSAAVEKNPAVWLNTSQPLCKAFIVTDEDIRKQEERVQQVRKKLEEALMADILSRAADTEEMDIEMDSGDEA
DNMT1 inh – inhibitors of human DNMT1 | P26358 | DNMT1 molecular beacon, Hinp1I cleavage, fluorescence | inhibition (reported as % activation of signal), % at 10 µM | 360,000 compounds, 0.83% hits | AID 588458; in the data active = inhibition above about 50%
HCV NS3 hel inh – inhibitors of Hepatitis C virus NS3 helicase | inhibition, % at 10.9 µM | 290,000 compounds, 0.56% hits | NS3 helicase DNA unwinding, Cy5 molecular beacon fluorescence;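 active = inhibition above the mean of all tested compounds plus 3 SD, set per campaign, cut at about 35% in these data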;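 also: 0% = DMSO wells and 100% = thioflavine S control wells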
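System: NS3 helicase fragment of HCV / Schedule: 1 h at 25 °C / Control set: DMSO alone as 0% and 110 µM thioflavine S as 100% / Reagent: Cy5/quencher beacon DNA duplex and ATP to start / Technique: Cy5 fluorescence / Replication: singlicate / Evaluation: % inhibition of end-to-start signal ratio versus controls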
SUMO1-SIM PPI – alters human SUMO1 binding to SIM partners. P63165. SUMO1 binding to a labelled peptide, TR-FRET, 1 h. inhibition, % at 20 µM. 360,000 compounds, 0.33% hits. AID 602429; in the data active = inhibition above about 37%
Target sequence (P63165 whole entry, looked up): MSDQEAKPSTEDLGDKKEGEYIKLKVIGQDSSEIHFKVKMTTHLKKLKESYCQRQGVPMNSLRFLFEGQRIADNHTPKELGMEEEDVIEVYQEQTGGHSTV
DNMT1 confirm – confirmation of human DNMT1 inhibitors. shares compounds with DNMT1 inh. DNMT1 molecular beacon HinP1I cleavage, fluorescence. inhibition, % at 10 µM. 2,300 compounds, 8% hits. AID 602385;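 active = average inhibition of at least 30% in the single-concentration confirmation test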
DNMT1 interf – shows spectral interference in the DNMT1 beacon assay; AID 602387; 2,300 compounds, 1% hits; shares compounds with DNMT1 inh; activation (fluorescence interference), % at 10 µM; DNMT1 molecular beacon spectral interference counterscreen, fluorescence 485/520;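 active = activation of at least 30% at 10 µM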;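 also: DNMT1 catalytic domain with a HinP1I cleavage step and a FAM/dabcyl DNA beacon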
An asterisk follows results filed as active; ! = not active in a repeat. In the library only some 2.5% were active in any assay of this set; here they are far more common.

Results for O=C(N/N=C/c1cc(Cl)cc([N+](=O)[O-])c1O)NC12CC3CC(CC(C3)C1)C2 ?
Pemphigus Ab inh: 125; UHRF1 MBD2 ctr: 0; MBD2 inh: -4; DNMT1 inh: 72*; HCV NS3 hel inh: 15; SUMO1-SIM PPI: -1; DNMT1 confirm: 7; DNMT1 interf: -5

What do the screens show for `O=C1N/C(=C/c2cccn2-c2ccccc2)C(=O)N1Cc1ccccc1F`?
Pemphigus Ab inh: 99; UHRF1 MBD2 ctr: 2; MBD2 inh: -3; DNMT1 inh: 2; HCV NS3 hel inh: 4; SUMO1-SIM PPI: -1

What do the screens show for `COc1cccc(CN2CCCN(S(=O)(=O)c3ccc(Br)cc3)CC2)c1`?
Pemphigus Ab inh: 101; DNMT1 inh: -3; HCV NS3 hel inh: -23; SUMO1-SIM PPI: -1

What do the screens show for `CCCCCCCC(=O)N/N=C/c1ccncc1`?
Pemphigus Ab inh: 94; UHRF1 MBD2 ctr: 0; MBD2 inh: 6; DNMT1 inh: -1; HCV NS3 hel inh: -2; SUMO1-SIM PPI: -3

Results for Cc1cc(SCC(=O)NC(=O)NCc2ccco2)nc2c(C)cccc12 ?
Pemphigus Ab inh: 107; UHRF1 MBD2 ctr: 1; MBD2 inh: -3; DNMT1 inh: 53*; HCV NS3 hel inh: 22; SUMO1-SIM PPI: 6; DNMT1 confirm: 0; DNMT1 interf: 0

Results for O=C(CCNS(=O)(=O)c1ccccc1Cl)OCc1nnc(-c2ccccc2Cl)o1 ?
Pemphigus Ab inh: 90; UHRF1 MBD2 ctr: -4; MBD2 inh: -5; DNMT1 inh: 2; SUMO1-SIM PPI: -1

What do the screens show for `O=C(C[n+]1cccc2ccccc21)c1ccc([N+](=O)[O-])cc1`?
Pemphigus Ab inh: 114; UHRF1 MBD2 ctr: 0; MBD2 inh: -5; DNMT1 inh: -3; HCV NS3 hel inh: 2; SUMO1-SIM PPI: -29

How did Cc1nnn(-c2nonc2N)c1C(=O)N/N=C/c1cccc2ccccc12 do in these assays?
Pemphigus Ab inh: 74; UHRF1 MBD2 ctr: 2; MBD2 inh: -2; DNMT1 inh: 60*; HCV NS3 hel inh: -3; SUMO1-SIM PPI: -3; DNMT1 confirm: 6; DNMT1 interf: 2

Results for O=C(Cc1cccs1)Nc1nnc(Cc2ccccc2)s1 ?
Pemphigus Ab inh: 95; UHRF1 MBD2 ctr: 2; MBD2 inh: 3; DNMT1 inh: 99*; HCV NS3 hel inh: 12; SUMO1-SIM PPI: 5; DNMT1 confirm: 8; DNMT1 interf: 2

Results for O=C(CSc1ccc2ccccc2n1)Nc1nsc(-c2ccc(Cl)cc2)n1 ?
Pemphigus Ab inh: 108; UHRF1 MBD2 ctr: 1; MBD2 inh: -1; DNMT1 inh: 77*; HCV NS3 hel inh: 6; SUMO1-SIM PPI: 43*; DNMT1 confirm: 1; DNMT1 interf: -3

How did Cc1ccc(NC(=O)CN2C(=O)N/C(=C/c3cc(C)n(-c4cccc(C(=O)O)c4)c3C)C2=O)cc1 do in these assays?
Pemphigus Ab inh: 96; UHRF1 MBD2 ctr: 37*; MBD2 inh: 8; DNMT1 inh: 84*; HCV NS3 hel inh: 25; SUMO1-SIM PPI: 30; DNMT1 confirm: 10; DNMT1 interf: -1

How did O=C1CC(N2CCN(c3ccccc3)CC2)C(=O)N1c1cccc(Cl)c1 (stereo not drawn) do in these assays?
Pemphigus Ab inh: 110; UHRF1 MBD2 ctr: -1; MBD2 inh: -3; DNMT1 inh: 71*; HCV NS3 hel inh: 13; SUMO1-SIM PPI: 5; DNMT1 confirm: 1; DNMT1 interf: 77*

Results for O=S(=O)(c1cccs1)N1CCN(c2ccccc2F)CC1 ?
UHRF1 MBD2 ctr: -4; MBD2 inh: -1; DNMT1 inh: -2; HCV NS3 hel inh: -7; SUMO1-SIM PPI: 13

Results for COc1ccc(NC(=O)CSc2nc3ccccc3c3nc4ccccc4n23)cc1 ?
UHRF1 MBD2 ctr: 0; MBD2 inh: -3; DNMT1 inh: 58*; HCV NS3 hel inh: -2; SUMO1-SIM PPI: -1; DNMT1 confirm: 5; DNMT1 interf: -7

How did COc1ccc(NC(=O)C2Cc3c(-c4ccco4)ccnc3O2)cc1OC (stereo not drawn) do in these assays?
UHRF1 MBD2 ctr: -1; MBD2 inh: 1; DNMT1 inh: 90*; SUMO1-SIM PPI: -1; DNMT1 confirm: 1; DNMT1 interf: 2

What do the screens show for `COc1cc2c(cc1NC(=O)COc1ccccc1OC)oc1ccccc12`?
Pemphigus Ab inh: 97; UHRF1 MBD2 ctr: 14; MBD2 inh: 0; DNMT1 inh: 11; HCV NS3 hel inh: 8; SUMO1-SIM PPI: -1

What do the screens show for `O=C1CC2(CCCCC2)Oc2ccccc21`?
Pemphigus Ab inh: 105; UHRF1 MBD2 ctr: 1; MBD2 inh: -1; DNMT1 inh: 3; SUMO1-SIM PPI: 4

What do the screens show for `COC(=O)c1sc(S(=O)(=O)N2CCCCC2)c(C(=O)OC)c1C`?
Pemphigus Ab inh: 98; UHRF1 MBD2 ctr: -2; MBD2 inh: 0; DNMT1 inh: 3; HCV NS3 hel inh: -4; SUMO1-SIM PPI: 2

Results for COc1ccccc1NC(=O)COC(=O)c1cc2c(s1)CCC2 ?
Pemphigus Ab inh: 102; UHRF1 MBD2 ctr: 5; MBD2 inh: -4; DNMT1 inh: 94*; SUMO1-SIM PPI: 11; DNMT1 confirm: 2; DNMT1 interf: 14

Results for Cc1cc2c(N)cccc2nn1 ?
UHRF1 MBD2 ctr: 45*; MBD2 inh: 9; DNMT1 inh: 127*; HCV NS3 hel inh: 30; SUMO1-SIM PPI: 73*; DNMT1 confirm: 1; DNMT1 interf: 0

How did CCCCN(C(=O)CSc1nncn1-c1ccccc1OC)c1c(N)n(Cc2ccccc2)c(=O)[nH]c1=O do in these assays?
Pemphigus Ab inh: 103; UHRF1 MBD2 ctr: 1; MBD2 inh: -6; DNMT1 inh: 0; HCV NS3 hel inh: 6; SUMO1-SIM PPI: 0

Results for O=C(/C=C/c1ccccc1Cl)Nc1ccc2c(c1)C(=O)NC2=O ?
Pemphigus Ab inh: 94; UHRF1 MBD2 ctr: 1; MBD2 inh: 4; DNMT1 inh: 65*; HCV NS3 hel inh: 1; SUMO1-SIM PPI: 37; DNMT1 confirm: 6; DNMT1 interf: 3

What do the screens show for `Cc1ccc(NCc2ccccc2F)cc1`?
Pemphigus Ab inh: 101; UHRF1 MBD2 ctr: -1; MBD2 inh: 0; DNMT1 inh: -1; HCV NS3 hel inh: -13; SUMO1-SIM PPI: 1

What do the screens show for `O=C(N/N=C/c1ccco1)C1CC1(c1ccccc1)c1ccccc1` (stereo not drawn)?
Pemphigus Ab inh: 119; UHRF1 MBD2 ctr: -1; MBD2 inh: -2; DNMT1 inh: 18; HCV NS3 hel inh: 3; SUMO1-SIM PPI: -1
